In article PMC3902791 (Molecular imaging and biology : MIB : the official …, 2012):

Experiment: Humanized time-integrated activity coefficients
Type: in vivo, rhesus macaques
Summary of the method: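 Six rhesus macaques (3 female, 3 male) received the radiolabelled test compound intravenously, followed by whole-body PET/CT. Organ activity came from 3D VOIs drawn on PET images. Time–activity curves were fitted mono-exponentially, or by a linear fit of log activity for one animal with two scans. Coefficients were scaled by human/macaque whole-body-normalised organ mass ratios, using CT-derived macaque organ masses and the OLINDA/EXM 73.7-kg adult male model.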

## O=C(O)C[18F] [^18F-FACE, ^18F-fluoroacetate]
All, Mean±SD
  Humanized residence time, Gall bladder: 0.011 ± 0.005 h
  Humanized residence time, Heart: 0.034 ± 0.017 h
  Humanized residence time, Intestines: 0.319 ± 0.134 h
  Humanized residence time, Kidneys: 0.044 ± 0.013 h
  Humanized residence time, Liver: 0.209 ± 0.171 h
  Humanized residence time, Remainder of body: 1.751 ± 0.363 h
Female, Mean±SD
  Humanized residence time, Gall bladder: 0.016 ± 0.002 h
  Humanized residence time, Heart: 0.024 ± 0.013 h
  Humanized residence time, Kidneys: 0.041 ± 0.016 h
  Humanized residence time, Liver: 0.132 ± 0.082 h
  Humanized residence time, Remainder of body: 1.724 ± 0.549 h
Male, Mean±SD
  Humanized residence time, Gall bladder: 0.007 ± 0.002 h
  Humanized residence time, Heart: 0.043 ± 0.016 h
  Humanized residence time, Intestines: 0.400 ± 0.154 h
  Humanized residence time, Kidneys: 0.047 ± 0.012 h
  Humanized residence time, Liver: 0.287 ± 0.220 h
  Humanized residence time, Remainder of body: 1.778 ± 0.159 h
Animal 1, male
  Humanized residence time, Gall bladder: 0.006 h
  Humanized residence time, Heart: 0.048 h
  Humanized residence time, Kidneys: 0.061 h
  Humanized residence time, Liver: 0.505 h
  Humanized residence time, Remainder of body: 1.706 h
Animal 1, male, assigned in thirds to small, upper large, lower large intestine
  Humanized residence time, Intestines: 0.235 h
Animal 2, male
  Humanized residence time, Gall bladder: 0.009 h
  Humanized residence time, Heart: 0.057 h
  Humanized residence time, Intestines: 0.426 h
  Humanized residence time, Kidneys: 0.038 h
  Humanized residence time, Liver: 0.290 h
  Humanized residence time, Remainder of body: 1.668 h
Animal 3, male
  Humanized residence time, Heart: 0.025 h
  Humanized residence time, Intestines: 0.540 h
  Humanized residence time, Kidneys: 0.043 h
  Humanized residence time, Liver: 0.065 h
  Humanized residence time, Remainder of body: 1.960 h
Animal 4, female
  Humanized residence time, Gall bladder: 0.017 h
  Humanized residence time, Heart: 0.039 h
  Humanized residence time, Intestines: 0.261 h
  Humanized residence time, Kidneys: 0.032 h
  Humanized residence time, Liver: 0.226 h
  Humanized residence time, Remainder of body: 1.138 h
Animal 5, female
  Humanized residence time, Gall bladder: 0.014 h
  Humanized residence time, Heart: 0.016 h
  Humanized residence time, Intestines: 0.256 h
  Humanized residence time, Kidneys: 0.059 h
  Humanized residence time, Liver: 0.078 h
  Humanized residence time, Remainder of body: 1.804 h
Animal 6, female
  Humanized residence time, Heart: 0.017 h
  Humanized residence time, Intestines: 0.196 h
  Humanized residence time, Kidneys: 0.030 h
  Humanized residence time, Liver: 0.093 h
  Humanized residence time, Remainder of body: 2.228 h
